From ChEMBL document CHEMBL4725241, “Discovery of BMS-986235/LAR-1219: A Potent Formyl Peptide Receptor 2 (FPR2) Selective Agonist for the Prevention of Heart Failure” (J Med Chem, 2020)
pEC50: −log10 of the molar value. The source made the active and inactive calls. The rule behind the calls is not given here.

Assays:
Mus musculus = assay: Antiinflammatory activity in mouse assessed as increase in LPS-induced IL-10 expression at 0.3 mg/kg, po
[1] = Half life in Beagle dog at 1 mg/kg, po by LC-MS/MS analysis; type: ADME, organism-based, Canis lupus familiaris; details: in vivo
Method in brief: (§1)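 Male animals dosed orally with a suspension in 0.5% MC. Blood was taken into EDTA 2K capillaries and plasma was stored frozen. Plasma was mixed with methanol/acetonitrile (1:1) plus internal standard, centrifuged, and drug was measured by LC-MS/MS. AUC0-inf was obtained by the trapezoidal rule, extrapolated with kel from the terminal phase. t1/2 = ln2/kel.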

[2] = Volume of distribution at steady state in Crl:CD1(ICR) mouse at 0.5 mg/kg, iv by LC-MS/MS analysis; type: ADME, organism-based; details: in vivo, read-out: Vdss
Method in brief: (§2)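 Male animals received intravenous solution in DMSO/PEG400/saline (5/47.5/47.5). EDTA plasma was extracted with methanol/acetonitrile (1:1) plus internal standard and quantified by LC-MS/MS. AUC0-inf was calculated by the trapezoidal rule with terminal-phase kel extrapolation.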

[3] = Clearance in rat liver microsome at 0.1 umol/l and measured for 60 mins by LC-MS/MS analysis; type: ADME; details: microsomes, 1 h, 0.1 µM, dose 0.1 µmol/L
Method in brief: (§3)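 Liver microsomes (1 mg protein/mL final) with an NADPH regenerating system were preincubated 5 min at 37°C, then given 0.1 µmol/L compound. Samples were taken at 0-60 min, quenched in methanol/acetonitrile with internal standard, and analysed by LC-MS/MS. Runs were in triplicate. kel came from 5-30 min points. CLint = kel/protein concentration (mL/min/mg protein).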

[4] = Oral bioavailability in cynomolgus monkey at 3 mg/kg by LC-MS/MS analysis; type: ADME, organism-based, Macaca fascicularis; details: in vivo
Method in brief: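 Oral bioavailability = (AUC0-inf,po/dose po)/(AUC0-inf,iv/dose iv) × 100. Oral dosing used a 0.5% MC suspension. IV dosing used a DMSO/PEG400/saline (5/47.5/47.5) solution, with CD1(ICR) mice for the iv arm. Plasma drug levels were measured by LC-MS/MS after methanol/acetonitrile extraction with internal standard.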

[5] = Volume of distribution at steady state in Crl:CD(SD) rat at 1 mg/kg, iv by LC-MS/MS analysis; type: ADME, organism-based; details: in vivo, read-out: Vdss
Method in brief: as §2

[6] = Clearance in dog liver microsome at 0.1 umol/l and measured for 60 mins by LC-MS/MS analysis; type: ADME, Canis lupus familiaris; details: microsomes, 1 h, 0.1 µM, dose 0.1 µmol/L
Method in brief: as §3

[7] = AUC (0 to infinity) in Beagle dog at 1 mg/kg, po by LC-MS/MS analysis; type: ADME, organism-based, Canis lupus familiaris; design: route oral, time infinity, dose 1 mg/kg; details: in vivo
Method in brief: as §1

[8] = Clearance in monkey liver microsome at 0.1 umol/l and measured for 60 mins by LC-MS/MS analysis; type: ADME, Macaca mulatta; details: rhesus monkey, microsomes, 1 h, 0.1 µM, dose 0.1 µmol/L
Method in brief: as §3

[9] = molecular target: T1, N-formyl peptide receptor 2 (Homo sapiens, UniProt P25090); assay: Agonist activity at human FPR2 expressed in CHO-K1 cells assessed as stimulation of beta-arrestin recruitment; type: cell-based
T1 sequence (P25090 whole entry): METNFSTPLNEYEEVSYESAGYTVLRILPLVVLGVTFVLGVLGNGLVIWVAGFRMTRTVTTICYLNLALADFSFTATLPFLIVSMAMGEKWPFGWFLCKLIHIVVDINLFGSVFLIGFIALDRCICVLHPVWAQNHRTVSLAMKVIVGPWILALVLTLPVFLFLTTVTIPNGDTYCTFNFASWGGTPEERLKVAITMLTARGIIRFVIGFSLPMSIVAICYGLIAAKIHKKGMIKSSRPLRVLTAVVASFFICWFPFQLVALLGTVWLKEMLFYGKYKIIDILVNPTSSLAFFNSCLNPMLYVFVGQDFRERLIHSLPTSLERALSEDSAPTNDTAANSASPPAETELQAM

[10] = Clearance in dog hepatocytes at 0.1 umol/l and measured for 6 hrs by LC-MS/MS analysis; type: ADME, cell-based, Canis lupus familiaris, Hepatocyte; details: dose 0.1 µmol/L, read-out: CLH
Method in brief: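 Hepatocytes (1 × 10⁶ cells/mL) in modified Krebs–Henseleit buffer were preincubated 5 min at 37°C, then given 0.1 µmol/L compound. Samples were taken at 0, 1, 2, 4 and 6 h and analysed by LC-MS/MS, in duplicate. kel came from 0-2 h points. CLint was scaled by hepatocellularity and liver weight (mL/min/kg).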

[11] = Oral bioavailability in Beagle dog at 1 mg/kg by LC-MS/MS analysis; type: ADME, organism-based, Canis lupus familiaris; details: in vivo
[12] = Volume of distribution at steady state in cynomolgus monkey at 1 mg/kg, iv by LC-MS/MS analysis; type: ADME, organism-based, Macaca fascicularis; details: in vivo, read-out: Vdss
Method in brief: as §2

[13] = Cmax in Crl:CD(SD) rat at 1 mg/kg, po by LC-MS/MS analysis; type: ADME, organism-based; design: route oral, dose 1 mg/kg; details: in vivo
Method in brief: as §1

[14] = Total clearance in Crl:CD(SD) rat at 1 mg/kg, iv by LC-MS/MS analysis; type: ADME, organism-based; details: in vivo
Method in brief: as §2

[15] = molecular target: T2, Formyl peptide receptor 2 (Mus musculus, UniProt O88536); assay: Agonist activity at mouse FPR2 expressed in HEK 293 cells co-expressing Galpha15 measured every 1.5 sec for 80 sec by Fluo-4 NW staining based scanning fluorometric method; type: cell-based, HEK293
T2 sequence (O88536 whole entry): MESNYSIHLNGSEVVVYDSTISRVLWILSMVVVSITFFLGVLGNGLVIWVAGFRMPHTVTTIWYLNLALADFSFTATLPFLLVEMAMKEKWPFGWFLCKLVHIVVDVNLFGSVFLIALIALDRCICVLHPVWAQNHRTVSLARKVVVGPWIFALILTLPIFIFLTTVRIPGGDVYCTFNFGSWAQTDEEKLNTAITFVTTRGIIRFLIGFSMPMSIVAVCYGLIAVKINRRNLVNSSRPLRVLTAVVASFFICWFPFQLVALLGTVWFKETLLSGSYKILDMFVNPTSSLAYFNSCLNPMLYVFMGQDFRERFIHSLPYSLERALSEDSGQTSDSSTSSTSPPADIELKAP
Method in brief: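 HEK293 cells were transiently co-transfected with FPR plus Gα15 (Lipofectamine 2000), then reseeded after 24 h on poly-D-lysine plates and grown one more day. Cells were loaded with Fluo-4 NW for 45 min at 37°C. Compound was added and fluorescence (ex 485/em 525 nm) read for 80 s at 1.5 s intervals. Response = maximal peak minus basal.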

fMet-Leu-Phe receptor = molecular target: T3, fMet-Leu-Phe receptor (Homo sapiens, UniProt P21462); assay: Agonist activity at human FPR1 expressed in HEK 293 cells co-expressing Galpha15 measured every 1.5 sec for 80 sec by Fluo-4 NW staining based scanning fluorometric method; type: cell-based, HEK293
T3 sequence (P21462 whole entry): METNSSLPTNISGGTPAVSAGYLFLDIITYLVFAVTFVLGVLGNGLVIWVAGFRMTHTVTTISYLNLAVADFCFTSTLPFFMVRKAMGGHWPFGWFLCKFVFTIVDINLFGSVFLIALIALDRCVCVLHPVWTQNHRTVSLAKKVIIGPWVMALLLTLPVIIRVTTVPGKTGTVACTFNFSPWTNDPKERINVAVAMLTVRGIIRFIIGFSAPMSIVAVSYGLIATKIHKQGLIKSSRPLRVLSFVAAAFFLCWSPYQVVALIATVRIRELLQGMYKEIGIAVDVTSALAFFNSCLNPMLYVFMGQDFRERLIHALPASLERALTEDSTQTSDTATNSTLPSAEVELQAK

## COc1cc(F)c([C@@H]2CNC(=O)[C@H]2NC(=O)Nc2ccccc2)c(F)c1 [BMS-986235]
Mus musculus
  Activity: Active
[1]
  half-life: 150 min
[2]
  Vd: 3.5 L/kg
[3]
  CLH: 0.021 mL/min/mg
[4]
  bioavailability: 49%
[5]
  Vd: 3 L/kg
[6]
  CLH: 0.042 mL/min/mg
[7]
  AUC(0-inf): 5.7 µM·h
[8]
  CLH: 0.03 mL/min/mg
[9]
  pEC50: 6.89
[10]
  CLint scaled at 0.1 µM: 50 mL/min/kg
[11]
  bioavailability: 50%
[12]
  Vd: 1.2 L/kg
[13]
  Cmax: 240 nM
[14]
  clearance: 49 mL/min/kg
[15]
  pEC50: 8.47
fMet-Leu-Phe receptor
  pEC50: 5.55
